Assays:
[1] = test system: NCI-H522; assay: Cytotoxicity against human NCI-H522 cells assessed as growth inhibition at 1 x 10 '-5 M after 24 hrs by MTT assay; format: functional; conditions: NCI-H522, 24 h, read-out: GI
Summary of the method: (§1)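 MTT screen at a single concentration of 1 × 10⁻⁵ M, 24 h exposure. Seeding was 5 × 10³ cells/well in RPMI-1640 with 2 mM glutamine. Vehicle was 0.1% final DMSO. MTT was added for 4 h at 37 °C, formazan dissolved in DMSO/glycine buffer (pH 10.5), and A570 read. Percent growth inhibition was calculated against vehicle-treated cells; triplicate, mean of three independent experiments.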

[2] = test system: PA-1; assay: Cytotoxicity against human PA1 cells assessed as growth inhibition at 1 x 10 '-5 M after 24 hrs by MTT assay; format: functional; conditions: PA-1, 24 h, read-out: GI; summary of the method: as §1
[3] = test system: HepG2; assay: Cytotoxicity against human HepG2 cells assessed as growth inhibition at 1 x 10 '-5 M after 24 hrs by MTT assay; format: functional; conditions: HepG2, 24 h, read-out: GI; summary of the method: as §1
[4] = test system: T47D; assay: Cytotoxicity against human T47D cells assessed as growth inhibition at 1 x 10 '-5 M after 24 hrs by MTT assay; format: functional; conditions: read-out: GI; summary of the method: as §1
[5] = test system: Rattus norvegicus; assay: Antiinflammatory activity in Charles Foster albino rat assessed as inhibition of carrageenan-induced paw edema at 50 mg/kg, po administered 30 mins before carrageenan challenge measured after 1 to 3 hrs by plethysmometer analysis; format: functional
Summary of the method: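 Rats of both sexes (120–160 g; pregnant females excluded), five per group, were dosed orally at 50 mg/kg. After 30 min, 0.20 mL of freshly prepared 1% carrageenan in 0.9% NaCl was injected into the plantar aponeurosis of the hind paw. Paw volume was read by water plethysmometer before and 1–3 h later. Percent inhibition was taken against a carrageenan-only control group of five rats.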

[6] = test system: HCT-15; assay: Cytotoxicity against human HCT15 cells assessed as growth inhibition at 1 x 10 '-5 M after 24 hrs by MTT assay; format: functional; conditions: HCT-15, 24 h, read-out: GI; summary of the method: as §1
[7] = test system: NCI-H522; assay: Cytotoxicity against human NCI-H522 cells after 24 hrs by MTT assay; format: functional, cell-based; conditions: NCI-H522, 24 h
Summary of the method: (§2)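 Cell lines came from NCCS Pune and were grown in RPMI-1640 with 2 mM glutamine, pH 7.4. Cells were seeded at 5 × 10³ per well and exposed to serial dilutions in DMSO for 24 h, with 0.1% final DMSO as vehicle control. MTT (5 mg/ml) was added for 4 h at 37 °C. Formazan was dissolved in DMSO plus Sorensen glycine buffer (pH 10.5) and read at 570 nm. IC50 came from % inhibition versus vehicle; triplicate, mean ± SD of three experiments.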

[8] = test system: HCT-15; assay: Cytotoxicity against human HCT15 cells after 24 hrs by MTT assay; format: functional, cell-based; conditions: HCT-15, 24 h; summary of the method: as §2
[9] = test system: T47D; assay: Cytotoxicity against human T47D cells after 24 hrs by MTT assay; format: functional, cell-based; summary of the method: as §2
[10] = test system: COS-1; assay: Cytotoxicity against african green monkey COS1 cells after 24 hrs by MTT assay; format: cell-based; conditions: Chlorocebus aethiops, COS-1, 24 h
[11] = test system: HepG2; assay: Cytotoxicity against human HepG2 cells after 24 hrs by MTT assay; format: functional, cell-based; conditions: HepG2, 24 h; summary of the method: as §2
[12] = test system: PA-1; assay: Cytotoxicity against human PA1 cells after 24 hrs by MTT assay; format: functional, cell-based; conditions: PA-1, 24 h; summary of the method: as §2

`N=C(NCCCCNC(=N)c1cnccn1)c1cnccn1` gave an inhibition of growth at 10 µM [1] of 5%, an inhibition of growth at 10 µM [2] of 15% and an inhibition of growth at 10 µM [3] of 17%. It also gave an inhibition of growth at 10 µM [4] of 19%, an inhibition in vivo at 50 mg/kg [5] of 37% and an inhibition of growth at 10 µM [6] of 9%.

`N=C(NCCCN1CCN(CCCNC(=N)c2ccccn2)CC1)c1ccccn1` was tested, and the inhibition of growth at 10 µM [1] was 39%, the inhibition of growth at 10 µM [2] was 31% and the inhibition of growth at 10 µM [3] was 34%. It also gave an IC50 [7] of 22 µM, an IC50 [8] of 25.1 µM and an inhibition of growth at 10 µM [4] of 39%. It also gave an IC50 [9] of 22.5 µM, an inhibition in vivo at 50 mg/kg [5] of 38% and an inhibition of growth at 10 µM [6] of 31%. For the same molecule, the IC50 [10] was 203 µM, the IC50 [11] was 20.8 µM and the IC50 [12] was 39.7 µM.

With `N=C(NCCCN1CCN(CCCNC(=N)c2ccncc2)CC1)c1ccncc1` the inhibition of growth at 10 µM [1] was 31%, the inhibition of growth at 10 µM [2] was 13% and the inhibition of growth at 10 µM [3] was 6%. For the same molecule, the inhibition of growth at 10 µM [4] was 2%, the inhibition in vivo at 50 mg/kg [5] was 31% and the inhibition of growth at 10 µM [6] was 9%.

`N=C(NCCCN1CCN(CCCNC(=N)c2cnccn2)CC1)c1cnccn1` showed an inhibition of growth at 10 µM [1] of 15%, an inhibition of growth at 10 µM [2] of 26% and an inhibition of growth at 10 µM [3] of 22%. It also gave an inhibition of growth at 10 µM [4] of 28%, an inhibition in vivo at 50 mg/kg [5] of 27% and an inhibition of growth at 10 µM [6] of 12%.

With `N=C(Nc1ccc(-c2ccc(NC(=N)c3cnccn3)cc2)cc1)c1cnccn1` the inhibition of growth at 10 µM [1] was 43%, the inhibition of growth at 10 µM [2] was 43% and the inhibition of growth at 10 µM [3] was 37%. For the same molecule, the IC50 [7] was 14.1 µM, the IC50 [8] was 11.9 µM and the inhibition of growth at 10 µM [4] was 14%. For the same molecule, the IC50 [9] was 62.4 µM, the inhibition in vivo at 50 mg/kg [5] was 31% and the inhibition of growth at 10 µM [6] was 45%. It also gave an IC50 [10] of 100 µM, an IC50 [11] of 20.3 µM and an IC50 [12] of 17.1 µM.

Work on `N=C(NCCN1CCOCC1)c1ccccn1` yielded an inhibition of growth at 10 µM [1] of 31%, an inhibition of growth at 10 µM [2] of 43% and an inhibition of growth at 10 µM [3] of 40%. The inhibition of growth at 10 µM [4] was 21%, the inhibition in vivo at 50 mg/kg [5] was 0% and the inhibition of growth at 10 µM [6] was 12%.

`N=C(NCCN1CCOCC1)c1ccncc1` showed an inhibition of growth at 10 µM [1] of 11%, an inhibition of growth at 10 µM [2] of 43% and an inhibition of growth at 10 µM [3] of 9%. It also gave an inhibition of growth at 10 µM [4] of 12%, an inhibition in vivo at 50 mg/kg [5] of 28% and an inhibition of growth at 10 µM [6] of 17%.

With `C[C@@H]1C[C@@H]([C@H](O)CC2CC(=O)NC(=O)C2)C(=O)[C@@H](C)C1` [CYCLOHEXIMIDE] the inhibition of growth at 10 µM [1] was 9%, the inhibition of growth at 10 µM [2] was 34% and the inhibition of growth at 10 µM [3] was 18%. The IC50 [7] was 60.1 µM, the IC50 [8] was 54.1 µM and the inhibition of growth at 10 µM [4] was 11%. It also gave an IC50 [9] of 65.1 µM, an inhibition of growth at 10 µM [6] of 16% and an IC50 [10] of 128 µM. The IC50 [11] was 57.1 µM and the IC50 [12] was 40.6 µM.

Molecule `O=P1(N(CCCl)CCCl)NCCCO1` (stereo not drawn) [CYCLOPHOSPHAMIDE ANHYDROUS] has an inhibition of growth at 10 µM [1] of 11%, an inhibition of growth at 10 µM [2] of 12% and an inhibition of growth at 10 µM [3] of 18%. The IC50 [7] was 67.9 µM, the IC50 [8] was 74.3 µM and the inhibition of growth at 10 µM [4] was 9%. For the same molecule, the IC50 [9] was 70.1 µM, the inhibition of growth at 10 µM [6] was 4% and the IC50 [10] was 125 µM. For the same molecule, the IC50 [11] was 55.3 µM and the IC50 [12] was 64.1 µM.

With `O=c1[nH]cc(F)c(=O)[nH]1` [FLUOROURACIL] the inhibition of growth at 10 µM [1] was 13%, the inhibition of growth at 10 µM [2] was 22% and the inhibition of growth at 10 µM [3] was 32%. The IC50 [7] was 56.8 µM, the IC50 [8] was 45 µM and the inhibition of growth at 10 µM [4] was 15%. It also gave an IC50 [9] of 51.8 µM, an inhibition of growth at 10 µM [6] of 19% and an IC50 [10] of 110 µM. It also gave an IC50 [11] of 29.9 µM and an IC50 [12] of 39.5 µM.

For `CC(C)Cc1ccc(C(C)C(=O)O)cc1` (stereo not drawn) [IBUPROFEN], the inhibition in vivo at 50 mg/kg [5] was 39%.

From ChEMBL document CHEMBL2311276, “Synthesis of amidine and bis amidine derivatives and their evaluation for anti-inflammatory and anticancer activity” (Eur J Med Chem, 2013)
